Our source for the Activity and AUC(0-t) values is ChEMBL document CHEMBL6087468, “TKK130 is a 3-Hydroxy-Propanamidine (HPA) with Potent Antimalarial In Vivo Activity and a High Barrier to Resistance” (J Med Chem, 2025).

One series relates to Plasmodium berghei. Briefly: In vivo antiplasmodial activity against Plasmodium berghei infected mouse model assessed as curation rate at 10 mg/kg, po treated 4 times measured at 96 hrs post infection by fluorescence-activated cell sorting (FACS) analysis. In kind it is functional.
The subject of a further series is Plasmodium falciparum. Nature of the series: Antimalarial activity against chloroquine, sulfadoxine, and pyrimethamine-resistant Plasmodium falciparum Dd2 infected in erythrocyte assessed as reduction in number of viable parasites at 10 times IC50 concentration treated for 72 hrs followed by allowed to recover in drug-free medium for 28 days by HRP2-ELISA analysis. In kind it is functional, organism-based. For orientation: ELISA stands for enzyme-linked immunosorbent assay.

Series [1] is described as follows: AUC (0 to t) in mouse infected with Plasmodium berghei at 30 mg/kg, po. The series is classed as ADME, organism-based. To be noted: in vivo. In outline:
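Single oral dose to P. berghei-infected mice, 2 mice per dose group. Blood sampled at 1, 4 and 24 h post-dose as dried blood spots, plus a blank "0 h" reading. Spots diluted 1:5 (3, 10 mg/kg) or 1:10 (30 mg/kg), then quantified by LC–MS/MS against a whole-blood calibration of 1.56–800 ng/mL with QCs at three levels.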

Structures are written as SMILES. Calls of active or inactive are those of the source. The calls are words filed in the database; no cut-off is given here.

One may read the AUC(0-t) as exposure summed from dosing to a finite time, without extrapolation to infinity. The low end stands for low exposure, the high end for high exposure. As to `Cl.N=C(CC(O)c1cc2c(F)cc(F)cc2c2cc(C(F)(F)F)ccc12)Nc1ccc(F)cc1` (stereo not drawn), the Activity with Plasmodium berghei was 33%. Besides, the result in the series with Plasmodium falciparum was Active. The AUC(0-t) in series [1] came out at 40.9 µg·h/mL.
